TRPC4 potent = positive allosteric modulators of TRPC4, primary screen, cell-based, mouse TRPC4beta, HEK293 mu-opioid, Fluo-4 calcium; actives 0.42% (n = 310,000); B-score at 10 µM; Short transient receptor potential channel 4 (Mus musculus), Q9QUQ5; DAMGO EC20, Fluo-4 Ca2+ flux; hits give high values; AID 2227, 2009;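 active = B-score of calcium response area above 5 SD of library B-scores, with initial fluorescence ratio within 5 SD of library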;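 also: B-score of integrated fluorescence ratio over time as area under calcium response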
TRPC4 block = inhibitors of mouse TRPC4 channel, primary screen, Fluo4 calcium, HEK293 TRPC4beta/mu-opioid cells. B-score at 10 µM. DAMGO-evoked Fluo4 calcium flux; hits give low values. AID 2247, 2010. actives 0.39% (n = 300,000);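 active = B-score over 3 SD under the library average, no early fluorescence shift, positive overall ratio signal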
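Assay system: Stable TRPC4beta/mu-opioid receptor HEK293 cells | Reagent: DAMGO in two steps, submaximal then maximal | Compound dosing: Single concentration per test compound | Signal: Fluo4 Ca2+ flux fluorescence | Evaluation: Per-well B score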
TRPC6 inh = mouse TRPC6 channel inhibitors, primary screen, cell-based, HEK293, membrane potential dye. AID 2553, 2010. Short transient receptor potential channel 6 (Mus musculus), Q61143. ACh-evoked depolarization; hits give low values. actives 1.1% (n = 310,000). B-score at 10 µM;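 active = B-score under library mean minus 3 SD, initial fluorescence not abnormally high, positive integrated signal ratio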;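 also: B-score derived from integrated fluorescence ratio over the kinetic read; more negative B-score means stronger inhibition of depolarization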
TRPC6 activator = mouse TRPC6 channel activators, primary screen, cell-based, HEK293, membrane potential dye. Short transient receptor potential channel 6 (Mus musculus), Q61143. HEK293-TRPC6 membrane potential dye fluorescence; hits give high values. B-score at 10 µM. actives 0.13% (n = 310,000). AID 2550, 2010;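 active = B-score of the integrated fluorescence ratio above library mean plus 3 SD, and starting fluorescence ratio within library mean plus 5 SD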;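 also: higher score means more depolarization so channel activation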
TRPC4 agonist = activators of mouse TRPC4 channel, primary screen, Fluo4 calcium, HEK293 TRPC4beta/mu-opioid cells; B-score at 10 µM; AID 2237, 2010; actives 0.49% (n = 310,000); Short transient receptor potential channel 4 (Mus musculus), Q9QUQ5; Fluo4 calcium fluorescence; hits give high values;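 active = B-score above 5 SD of library B-scores, and initial fluorescence ratio not above library mean plus 5 SD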;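 also: positive B-score marks a calcium rise read as TRPC4 activation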
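system = HEK293 cells stably co-expressing mouse TRPC4beta and mu-opioid receptor | schedule = Fluo4 dye loading 45 min at room temperature, 110 s recording | measure = B-scored integrated calcium fluorescence ratio | signal = Fluo4 calcium-sensitive dye fluorescence, kinetic, 1 Hz baseline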
TRPC4 spec 2 = second check of whether TRPC6 inhibitors also affect mouse TRPC4; shares compounds with TRPC6 inh; HEK293 TRPC4/MOR, membrane potential dye fluorescence; channel activated by saturating DAMGO dose; inhibition, % at 10 µM; actives 42% (n = 920); AID 2776;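 active = compounds whose fluorescence signal differed from control wells by over 3 SD, either direction, in both duplicate plates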
TRPC4 spec = mouse TRPC4 modulation by TRPC6 hits, confirmation, selectivity assay for TRPC6 inhibitor project, cell-based, HEK293 TRPC4/mu-opioid, membrane potential dye; shares compounds with TRPC6 inh; activity change, negative = inhibition, % at 10 µM; AID 2777, 2010; actives 61% (n = 920); membrane potential fluorescence;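 active = rise or fall in signal beyond 3 SD of buffer-only wells in both replicate plates, either sign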;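 also: integrated kinetic ratio of fluorescence range over baseline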
HEK293 MPD ctr 2-1 = nonspecific membrane potential effects, parental HEK293, confirmation, counter-screen for TRPC6 inhibitor project, cell-based, second counter screen; actives 31% (n = 920); shares compounds with TRPC6 inh; signal change vs control, % at 10 µM; parental HEK293 membrane potential dye fluorescence; maximal acetylcholine challenge after compound addition;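 active = membrane potential signal moving either way by over 3 SD of the maximum-effect control, in both duplicate plates, meaning non-specific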
HEK293 MPD ctr-1 = membrane potential modulation in parental HEK293, confirmation, counter-screen for TRPC6 inhibitor project, cell-based; actives 60% (n = 920); parental HEK293 membrane potential dye fluorescence; shares compounds with TRPC6 inh; membrane potential signal change, % at 10 µM;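 active = membrane potential signal shifting up or down by more than 3 SD of buffer-only wells, on both duplicate plates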
HEK293 MPD ctr-2 = parental HEK293 membrane potential modulation, confirmation, counter-screen for TRPC6 modulator project, cell-based; actives 51% (n = 2,400); membrane potential dye fluorescence; shares compounds with TRPC6 inh; membrane potential signal change, % at 10 µM; AID 488924, 2010;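 active = membrane potential signal moves up or down beyond 5 SD from buffer-only wells, on both duplicate plates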
HEK293 MPD ctr 2-2 = second counter-screen for TRPC6 modulators: effect in parental HEK293 cells; shares compounds with TRPC6 inh; membrane potential dye fluorescence; after compound, maximal acetylcholine stimulation; inhibition, % at 10 µM; actives 14% (n = 2,400);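 active = membrane potential signal drops by more than 5 SD from the mean control signal, in both duplicate plates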;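 also: plate controls were acetylcholine ECmax control wells for no effect and buffer only wells for full effect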
TRPC4 ctr mod = TRPC4 modulation by TRPC6 hit compounds, confirmation, selectivity assay for TRPC6 modulator project, cell-based, HEK293 TRPC4/mu-opioid, membrane potential dye, mouse | shares compounds with TRPC6 inh | membrane potential fluorescence | percent change from control (negative = decrease, positive = increase), % at 10 µM | actives 69% (n = 2,400) | AID 488927, 2010;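 active = membrane potential signal moved up or down beyond 5 SD of buffer control wells, in both duplicate plates, actives on both sides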;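 also: plate controls were assay buffer wells for no effect and DAMGO maximal-effect wells for full effect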
TRPC4/MOR inh 2 = second selectivity test of TRPC6 modulators against mouse TRPC4; actives 55% (n = 2,400); HEK293 TRPC4/mu-opioid, membrane potential dye fluorescence; stimulated with maximal-effect DAMGO; AID 488928; inhibition, % at 10 µM; shares compounds with TRPC6 inh;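 active = drop in membrane potential signal beyond 5 SD of the control wells in both duplicate plates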;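 also: TRPC4 counter screen for TRPC6 hits run under conditions tuned for TRPC6 not TRPC4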
TRPC6 inh conf = mouse TRPC6 channel inhibitors, confirmation, HEK293 cells, membrane potential dye, duplicate | shares compounds with TRPC6 inh | ACh-evoked depolarization | inhibition, % at 10 µM | actives 43% (n = 3,300);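 active = fluorescence ratio falls more than 5 SD below the full-stimulation control mean, in both duplicate runs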;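 also: integrated fluorescence ratio of peak minus minimum over baseline after agonist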
TRPC6 act confirm = mouse TRPC6 channel activators, confirmation, HEK293 cells, membrane potential dye, duplicate; AID 488961, 2010; HEK293-TRPC6 membrane potential dye fluorescence, FDSS; shares compounds with TRPC6 inh; activation, % at 10 µM; actives 11% (n = 2,800);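 active = ratio signal rise beyond 5 SD above unstimulated control wells' mean, seen in both duplicate runs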;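 also: plate controls were buffer EC0 wells for no effect and acetylcholine ECmax response for full effect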
An asterisk follows results filed as active; i = inactive; nt = no result given. Most compounds without a hit are left out; they make up all but 2.3% or so of the library.

SMILES	TRPC4 potent	TRPC4 block	TRPC6 inh	TRPC6 activator	TRPC4 agonist	HEK293 MPD ctr-2	HEK293 MPD ctr 2-2	TRPC4 ctr mod	TRPC4/MOR inh 2	TRPC6 inh conf	TRPC6 act confirm	others
Cc1ccc(S(=O)(=O)N(C)C)cc1NC(=O)C1CCCN(C(=O)c2ccc(Cl)cc2)C1 (configuration not stated)	i	i	i	i	i	nt	nt	nt	nt	nt	nt
CCN(CC)CCn1c2ccccc2c2nc3ccccc3nc21	i	i	i	i	i	nt	nt	nt	nt	nt	nt
N#Cc1c(N2CCCC(O)C2)nc(N)c2c(N)nc3c(c12)CC(=O)N3C12CC3CC(CC(C3)C1)C2 (configuration not stated)	i	i	-6.1*	i	i	i	i	i	i	i	i
COc1cc(/C=C(/C#N)C(=O)NC(C)c2ccccc2)cc(OC)c1O (configuration not stated)	i	i	-5.3*	i	i	415%*	i	48%*	29%*	51%*	nt
Cc1ccc2sc(NNC(=O)C3=COCCO3)nc2c1C	i	i	i	i	i	nt	nt	nt	nt	nt	nt
Cc1c(F)cccc1NS(=O)(=O)c1ccc2c(c1)c(C)cc(=O)n2C	i	i	-6.8*	i	i	nt	nt	nt	nt	i	i	TRPC4 spec 2=i;TRPC4 spec=i;HEK293 MPD ctr 2-1=i;HEK293 MPD ctr-1=i
CCC[N+]1(CC#CCC(c2ccccc2)c2ccccc2)CCCCC1	i	i	-5.2*	i	i	i	i	12%*	i	42%*	i
COc1ccccc1N1CC(C(=O)Nc2ccccc2N2CCCC2)CC1=O (configuration not stated)	i	i	i	i	i	nt	nt	nt	nt	nt	nt
CCOC(=O)C1CCN(CC(O)COCc2ccc(Cl)cc2)CC1 (configuration not stated)	i	i	i	i	i	nt	nt	nt	nt	nt	nt
Cc1ccc2sc(N3CCN(C(=O)C4=COCCO4)CC3)nc2c1C	i	i	-5.4*	i	i	i	i	17%*	i	68%*	nt
O=C(Nc1cccnc1Cl)c1cccs1	i	i	-5.1*	i	i	i	i	i	i	i	i
Cc1c(C)n(Cc2ccccc2)c2ccc(C(=O)OCCN(C)C)cc12	i	i	-6*	i	i	i	i	i	72%*	56%*	i
CC(=O)c1ccc(C(=O)N(CCN(C)C)c2nc3c(Cl)cccc3s2)cc1	i	i	i	i	i	nt	nt	nt	nt	nt	nt
O=C(Nc1ccc(F)cc1)c1ccccc1Oc1ccc(C(F)(F)F)cc1[N+](=O)[O-]	i	i	-5.3*	i	i	i	i	i	35%*	i	i
COc1ccc(NC(=O)c2cc(C)on2)cc1	i	i	i	i	i	nt	nt	nt	nt	nt	nt
CCCCCCN(C(=O)CCl)c1ccccc1	i	i	i	i	i	nt	nt	nt	nt	nt	nt
Cc1ccc(OCC(O)Cn2c(=N)n(Cc3ccccc3)c3ccccc32)cc1 (configuration not stated)	i	i	-8.1*	i	i	nt	nt	nt	nt	i	i	TRPC4 spec 2=40%*;TRPC4 spec=11%*;HEK293 MPD ctr 2-1=258%*;HEK293 MPD ctr-1=8.5%*
Cc1cc(NC(=O)CSc2ccccn2)cc(NC(=O)CSc2ccccn2)c1	i	i	i	i	i	nt	nt	nt	nt	nt	nt
O=C1C2CCCCC2C(=O)N1c1ccc(NC2CCN(Cc3ccccc3)CC2)c([N+](=O)[O-])c1 (configuration not stated)	i	i	-6.3*	i	43*	i	i	14%*	51%*	i	i
Cc1ccc(OCC(=O)NC(=S)Nc2ccccn2)c(Br)c1	i	i	i	i	i	nt	nt	nt	nt	nt	nt
CCN1CCN(c2ccc(S(=O)(=O)N3CCCCC3)cc2NC(=O)c2ccc([N+](=O)[O-])s2)CC1	i	i	i	i	i	nt	nt	nt	nt	nt	nt
CN1CCN(CC#CCC(O)(c2ccccc2)C2CCCC2)CC1 (configuration not stated)	i	i	i	i	i	nt	nt	nt	nt	nt	nt
COc1cc(/C=C/c2ccc3c([N+](=O)[O-])cccc3n2)ccc1OCC(=O)O	i	i	i	i	i	nt	nt	nt	nt	nt	nt
COc1ccc(CCNC(=O)C2CCN(Cc3nc(-c4cccc(Cl)c4)oc3C)CC2)cc1OC	i	i	-7.3*	i	i	i	i	i	75%*	i	i
Cc1cc(C)c2nc(Cl)c(C3NC(=O)c4ccccc4N3)cc2c1 (configuration not stated)	i	i	i	i	i	nt	nt	nt	nt	nt	nt
Cc1cccc(OCC(=O)N(Cc2ccc(F)cc2)C2CCS(=O)(=O)C2)c1C (configuration not stated)	i	i	i	i	i	nt	nt	nt	nt	nt	nt
CCCCCCc1ccc(N2C[C@H](CCCCC)[C@@H](CC(=O)NCc3ccc(OC)cc3)C2=O)cc1	i	i	i	17*	i	472%*	i	84%*	i	i	95%*
